Consider 35 molecules from ChEMBL document CHEMBL1157410, “7-aryl 1,5-dihydro-benzo[e][1,4]oxazepin-2-ones and analogs as non-steroidal progesterone receptor antagonists” (Bioorg Med Chem, 2008).

One assay concerns the target T1, Progesterone receptor (Homo sapiens, UniProt P06401).
T1 sequence (P06401 whole entry): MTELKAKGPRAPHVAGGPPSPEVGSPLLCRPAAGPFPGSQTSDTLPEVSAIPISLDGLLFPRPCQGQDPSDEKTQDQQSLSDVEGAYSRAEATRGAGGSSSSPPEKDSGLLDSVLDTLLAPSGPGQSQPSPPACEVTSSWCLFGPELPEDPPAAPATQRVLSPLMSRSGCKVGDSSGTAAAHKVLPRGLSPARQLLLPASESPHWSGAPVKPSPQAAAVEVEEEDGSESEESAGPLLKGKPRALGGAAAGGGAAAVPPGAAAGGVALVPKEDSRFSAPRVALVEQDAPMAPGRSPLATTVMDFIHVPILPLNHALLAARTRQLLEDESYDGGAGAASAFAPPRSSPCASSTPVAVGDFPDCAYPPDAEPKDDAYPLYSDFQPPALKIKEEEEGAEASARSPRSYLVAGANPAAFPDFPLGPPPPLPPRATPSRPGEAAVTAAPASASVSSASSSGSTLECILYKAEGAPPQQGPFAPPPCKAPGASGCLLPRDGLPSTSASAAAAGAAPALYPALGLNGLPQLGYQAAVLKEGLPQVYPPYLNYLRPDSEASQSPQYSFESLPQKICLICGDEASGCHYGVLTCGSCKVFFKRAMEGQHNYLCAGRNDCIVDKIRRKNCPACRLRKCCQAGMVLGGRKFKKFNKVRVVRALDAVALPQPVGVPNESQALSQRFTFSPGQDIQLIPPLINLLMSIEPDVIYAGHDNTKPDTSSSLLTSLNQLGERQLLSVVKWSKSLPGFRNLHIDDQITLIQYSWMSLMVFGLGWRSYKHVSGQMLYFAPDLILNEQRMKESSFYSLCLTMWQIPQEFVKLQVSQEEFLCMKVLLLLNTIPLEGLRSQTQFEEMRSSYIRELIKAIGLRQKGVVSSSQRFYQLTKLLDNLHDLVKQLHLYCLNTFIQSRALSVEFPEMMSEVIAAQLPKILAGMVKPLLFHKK
The experiment in a line: Inhibition of progesterone receptor mediated progesterone-induced alkaline phosphatase activity in human T47D cells. In kind it is cell-based.
Settings: not given
The molecule `N#Cc1cc(F)cc(-c2ccc3c(c2)C(c2cccs2)(c2cccs2)OCC(=O)N3)c1` returned an IC50 of 26.6 nM.

In turn, `N#Cc1cc(F)cc(-c2ccc3c(c2)C(c2ccco2)(C(F)(F)C(F)(F)F)OCC(=O)N3)c1` (stereo not given) yielded an IC50 of 34.1 nM.

For `CC(C)C1(c2cccs2)OCC(=O)Nc2ccc(-c3ccc(F)c(Cl)c3)cc21` (stereo not given), the IC50 turned out to be 366 nM.

Molecule `CC(C)C1(c2cccs2)OCC(=S)Nc2ccc(-c3cc(F)cc(C#N)c3)cc21` (stereo not given) registered a 50% inhibitory concentration (IC50) of 78.2 nM.

Molecule `CC1(C)OCC(=O)Nc2ccc(-c3ccc(F)c(Cl)c3)cc21` displayed an IC50 of 30.1 nM.

Regarding `N#Cc1cc(F)cc(-c2ccc3c(c2)C(c2ccc(Cl)s2)(c2ccc(Cl)s2)OCC(=O)N3)c1`, half-maximal inhibition (IC50) was put at 1000 nM.

`CC(C)C1(c2cccs2)OCC(=O)Nc2ccc(-c3cc(F)cc(C#N)c3)cc21` (stereo not given): 138 nM corresponded to half-maximal inhibition (IC50).

On to `O=C1COC(c2ccc(Cl)s2)(c2ccc(Cl)s2)c2cc(-c3ccc(F)c(Cl)c3)ccc2N1`, for which the midpoint of inhibition, the IC50, lay at 1000 nM.

Take `CC1(C)OCC(=O)Nc2ccc(-c3cc(F)cc(F)c3)cc21`: the half-maximal inhibitory concentration (IC50) was 30 nM.

The molecule `O=C1COC(c2ccco2)(C(F)(F)C(F)(F)F)c2cc(-c3ccc(F)c(Cl)c3)ccc2N1` (stereo not given) had an IC50 of 82.4 nM.

`CC1(C)OCC(=O)Nc2ccc(-c3ccc(F)c(F)c3)cc21` gave an IC50 of 29.3 nM.

With `CC1(C)OCC(=O)Nc2ccc(-c3cc(F)cc(Cl)c3)cc21`, the IC50 was found to be 15 nM.

`CCC1(c2ccsc2)OCC(=O)Nc2ccc(-c3ccc(F)c(Cl)c3)cc21` (stereo not given) showed an IC50 of 117 nM.

With `O=C1COC(c2ccccc2)(c2ccccc2)c2cc(-c3ccc(F)c(Cl)c3)ccc2N1`, 88 nM corresponded to half-maximal inhibition (IC50).

`CC1(C)OCC(=O)Nc2ccc(-c3ccccc3F)cc21` had an IC50 of 62.1 nM.

Turning to `CC1(C)OCC(=O)Nc2ccc(-c3ccc(F)cc3)cc21`, the IC50 was 100 nM.

The molecule `O=C1COC(c2ccco2)(c2ccco2)c2cc(-c3ccc(F)c(Cl)c3)ccc2N1` registered an IC50 of 22.5 nM.

Regarding `CC1=NCC(=O)Nc2ccc(-c3ccc(F)c(Cl)c3)cc21`, half-maximal inhibition (IC50) required 677 nM.

As for `CC1(c2cccs2)OCC(=O)Nc2ccc(-c3ccc(F)c(Cl)c3)cc21` (stereo not given), the IC50 was found to be 65.5 nM.

Consider `CC1(C)OCC(=O)Nc2ccc(-c3cc(Cl)cc(Cl)c3)cc21`, for which it took 29.1 nM to reach half-maximal inhibition (IC50).

`CC1(C)OCC(=O)Nc2ccc(-c3cccc(F)c3F)cc21` gave an IC50 of 15.7 nM.

Molecule `CC1(C)OCC(=O)Nc2ccc(-c3cccc(F)c3)cc21` had an IC50 of 14.9 nM.

Turning to `CCCC1(c2cccs2)OCC(=O)Nc2ccc(-c3ccc(F)c(Cl)c3)cc21` (stereo not given), the IC50 was determined as 349 nM.

For the molecule `CCC1(c2ccsc2)OCC(=O)Nc2ccc(-c3cc(F)cc(C#N)c3)cc21` (stereo not given), it took 59.2 nM to reach half-maximal inhibition (IC50).

As to `O=C1COC(c2cccs2)(c2cccs2)c2cc(-c3ccc(F)c(Cl)c3)ccc2N1`, 65.2 nM corresponded to half-maximal inhibition (IC50).

The molecule `CCC1(c2cccs2)OCC(=O)Nc2ccc(-c3ccc(F)c(Cl)c3)cc21` (stereo not given) came in with an IC50 of 208 nM.

For `CCC1(c2cccs2)OCC(=O)Nc2ccc(-c3cc(F)cc(C#N)c3)cc21` (stereo not given), the half-maximal inhibitory concentration (IC50) is 100 nM.

Regarding `CC1(C)OCC(=O)Nc2ccc(-c3cc(Cl)cc(C#N)c3)cc21`, half-maximal inhibition (IC50) required 34.6 nM.

In turn, `CCC1(c2ccco2)OCC(=O)Nc2ccc(-c3coc(C#N)c3)cc21` (stereo not given) gave an IC50 of 29.9 nM.

With `CCC1(c2cccs2)OCC(=O)Nc2ccc(-c3csc(C#N)c3)cc21` (stereo not given), the IC50 was determined as 108 nM.

In the case of `CN1CC(=O)Nc2ccc(-c3ccc(F)c(Cl)c3)cc2C1(C)C`, the IC50 was 105 nM.

Molecule `CCC1(c2ccco2)OCC(=O)Nc2ccc(-c3ccc(F)c(Cl)c3)cc21` (stereo not given) returned an IC50 of 62.5 nM.

Another assay addresses T2, Mineralocorticoid receptor (Homo sapiens) (UniProt P08235).
T2 sequence (whole entry): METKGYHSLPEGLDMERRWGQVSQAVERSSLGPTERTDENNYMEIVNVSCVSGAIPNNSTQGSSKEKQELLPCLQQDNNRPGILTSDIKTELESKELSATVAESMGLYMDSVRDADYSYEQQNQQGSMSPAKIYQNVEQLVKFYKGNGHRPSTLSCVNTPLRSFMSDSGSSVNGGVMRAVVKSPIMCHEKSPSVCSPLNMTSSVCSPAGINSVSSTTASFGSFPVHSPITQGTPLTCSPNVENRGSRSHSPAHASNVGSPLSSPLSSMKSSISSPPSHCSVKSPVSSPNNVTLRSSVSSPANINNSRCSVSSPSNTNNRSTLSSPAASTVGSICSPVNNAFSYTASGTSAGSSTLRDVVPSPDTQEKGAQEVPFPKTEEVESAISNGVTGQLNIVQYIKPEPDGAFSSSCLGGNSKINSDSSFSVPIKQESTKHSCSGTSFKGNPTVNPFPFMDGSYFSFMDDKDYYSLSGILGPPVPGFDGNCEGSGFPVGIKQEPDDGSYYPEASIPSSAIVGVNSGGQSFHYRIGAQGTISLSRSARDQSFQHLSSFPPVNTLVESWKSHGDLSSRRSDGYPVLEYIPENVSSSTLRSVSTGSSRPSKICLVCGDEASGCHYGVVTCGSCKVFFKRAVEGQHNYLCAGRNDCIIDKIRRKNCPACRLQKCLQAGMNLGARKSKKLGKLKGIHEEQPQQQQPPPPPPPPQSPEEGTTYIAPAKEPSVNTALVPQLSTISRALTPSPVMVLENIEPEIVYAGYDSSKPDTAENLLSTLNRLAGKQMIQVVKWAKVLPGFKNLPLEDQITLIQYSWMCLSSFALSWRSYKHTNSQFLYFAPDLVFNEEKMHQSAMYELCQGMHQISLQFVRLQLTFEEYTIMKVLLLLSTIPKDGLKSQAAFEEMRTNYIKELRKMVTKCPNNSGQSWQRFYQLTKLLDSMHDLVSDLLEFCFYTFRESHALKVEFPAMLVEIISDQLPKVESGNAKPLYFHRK
Put plainly: Antagonist activity at cloned mineralocorticoid receptor-ligand binding domain expressed in african green monkey COS7 cells by GAL4 luciferase reporter assay. In kind it is cell-based. Conditions: COS-7; concentration not given here. A digest of the protocol: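 GAL4 DNA-binding domain fused to receptor ligand-binding domain, one-hybrid format. LBD fusion and GAL4_UAS (5 copies, E1b minimal TATA) luciferase reporter plasmids, 50 ng/well each, transfected 16 h into COS-7 cells. Cells grown in phenol red-free DMEM with 10% charcoal/dextran-treated FBS. Compound exposure 20 h, then luciferase read on lysates. Mean of at least duplicate determinations.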
For orientation: A reporter such as luciferase makes a cellular process visible.
For `CC#C[C@]1(O)CC[C@H]2[C@@H]3CCC4=CC(=O)CCC4=C3[C@@H](c3ccc(N(C)C)cc3)C[C@@]21C`, the inhibition is 96%.

The target in another assay is T1, Progesterone receptor. The experiment in a line: Agonist activity at progesterone receptor assessed as alkaline phosphatase activity in human T47D cells.
Settings: not given
Turning to `CC1(C)OC(=O)Nc2ccc(-c3cc(F)cc(C#N)c3)cc21`, the EC50 was found to be 90 nM.

Staying with this assay, now noted: read-out: EC50.
Consider `CC1(C)OCC(=S)Nc2ccc(-c3cc(F)cc(F)c3)cc21`, for which the EC50 is 35.8 nM.

As usually defined, the IC50 is the point on the concentration scale where inhibition reaches its midpoint. Broadly, the inhibition is the share of the control response that was lost under treatment. For orientation: EC50 means the midpoint of the concentration-response curve.
